Data as given in ChEMBL document CHEMBL3352307, “Bioactive anthraquinone derivatives from the mangrove-derived fungus Stemphylium sp. 33231” (J Nat Prod, 2014).
Values after ≈ are worked out from the molar mass of the structure shown.

What was measured:
[1] = Cytotoxic activity against mouse B16F10 cells by MTT assay; format: functional, cell-based; conditions: B16-F10
How it was run: (§1)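 MTT viability read-out on mouse melanoma B16F10 and human lung adenocarcinoma A549 lines, with epirubicin as positive control. Activity is given as IC50.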

[2] = system: A549; experiment: Cytotoxic activity against human A549 cells by MTT assay; format: functional, cell-based; how it was run: as §1
[3] = system: Micrococcus; experiment: Antimicrobial activity against Micrococcus tetragenus ATCC 13623 by broth dilution assay; format: functional
How it was run: (§2)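 Conventional broth dilution run on the seven terrestrial pathogenic bacterial strains, with ciprofloxacin as positive control.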

[4] = system: Escherichia coli; experiment: Antimicrobial activity against Escherichia coli ATCC 25922 by broth dilution assay; format: functional; how it was run: as §2
[5] = system: Staphylococcus; experiment: Antimicrobial activity against Staphylococcus albus ATCC 8799 by broth dilution assay; format: functional; how it was run: as §2
[6] = system: Bacillus cereus; experiment: Antimicrobial activity against Bacillus cereus ATCC 14579 by broth dilution assay; format: functional; how it was run: as §2
[7] = system: Staphylococcus aureus; experiment: Antimicrobial activity against Staphylococcus aureus ATCC 6538 by broth dilution assay; format: functional; how it was run: as §2
[8] = system: Kocuria rhizophila; experiment: Antimicrobial activity against Kocuria rhizophila ATCC 9341 by broth dilution assay; format: functional; how it was run: as §2
[9] = system: Bacillus subtilis; experiment: Antimicrobial activity against Bacillus subtilis ATCC 6633 by broth dilution assay; format: functional; how it was run: as §2
[10] = Micrococcus, ATCC 13623, read-out: MIC
[11] = Escherichia coli, ATCC 25922, read-out: MIC
[12] = Staphylococcus, ATCC 8799, read-out: MIC
[13] = Bacillus cereus, ATCC 14579, read-out: MIC
[14] = Staphylococcus aureus, ATCC 6538, read-out: MIC
[15] = Kocuria rhizophila, ATCC 9341, read-out: MIC
[16] = Bacillus subtilis, ATCC 6633, read-out: MIC

Row | SMILES | MIC [3, 10] | MIC [4, 11] | MIC [5, 12] | MIC [6, 13] | MIC [7, 14] | MIC [8, 15] | MIC [9, 16] | MIC [3] | MIC [5] | MIC [8] | MIC [9] | IC50 [1] | IC50 [2] | MIC [4] | MIC [6] | MIC [7]
1 | COc1cc(O)c2c(c1-c1c(OC)cc(O)c3c1C(=O)C1=C(C3=O)[C@@H](O)[C@H](O)[C@](C)(O)[C@H]1O)C(=O)C1=C(C2=O)[C@H](O)[C@@H](O)[C@@](C)(O)[C@@H]1O (atropisomer, axis not shown) |  |  |  |  | 5 µM (≈ 3.35 µg/mL) | > 10 µM | > 10 µM |  |  |  |  | > 10 µM | > 10 µM | 7.5 µM (≈ 5.03 µg/mL) | 10 µM (≈ 6.71 µg/mL) | 
2 | COc1cc(O)c2c(c1-c1c(OC)cc(O)c3c1C(=O)C1=C(C3=O)[C@@H](O)[C@H](O)[C@](C)(O)[C@H]1O)C(=O)C1=C(C2=O)[C@H](O)[C@@H](O)[C@@](C)(O)[C@@H]1O (single isomer, unassigned; atropisomer 2) | > 10 µM | 5 µM (≈ 3.35 µg/mL) | > 10 µM |  |  |  |  |  |  |  |  |  |  |  | 2.5 µM (≈ 1.68 µg/mL) | >10 µM
3 | COc1cc(O)c2c(c1)C(=O)c1cc(C)c(O)c(-c3c(OC)cc(O)c4c3C(=O)c3cc(C)c(O)cc3C4=O)c1C2=O (single isomer, unassigned; atropisomer 2) | > 10 µM | > 10 µM | > 10 µM | > 10 µM | > 10 µM | > 10 µM | > 10 µM |  |  |  |  |  |  |  |  | 
4 | COc1cc(O)c2c(c1-c1c(OC)cc(O)c3c1C(=O)c1cc(C)c(O)cc1C3=O)C(=O)C1=C(C2=O)[C@H](O)[C@@H](O)[C@@](C)(O)[C@@H]1O (single isomer, unassigned; atropisomer 2) [ALTERPORRIOL A/B] |  |  |  |  |  |  |  | > 10 µM | > 10 µM | > 10 µM | > 10 µM | > 10 µM | > 10 µM | > 10 µM | > 10 µM | > 10 µM
5 | COc1cc(O)c2c(c1)C(=O)c1cc(C)c(O)c(-c3c(OC)cc4c(c3O)C(=O)c3cc(O)c(C)cc3C4=O)c1C2=O [ALTERPORRIOL Q] | > 10 µM | > 10 µM | > 10 µM | > 10 µM | > 10 µM | > 10 µM | > 10 µM |  |  |  |  | > 10 µM | > 10 µM |  |  | 
6 | COc1cc(O)c2c(c1)C(=O)C1=C(C2=O)[C@H](O)[C@@H](O)[C@@](C)(O)[C@@H]1O [ALTERSOLANOL A] | 8.2 µM (≈ 2.76 µg/mL) | 4.1 µM (≈ 1.38 µg/mL) | > 10 µM | > 10 µM | 2.07 µM (≈ 0.696 µg/mL) | > 10 µM | 4.1 µM (≈ 1.38 µg/mL) |  |  |  |  | > 10 µM | > 10 µM |  |  | 
7 | COc1cc(O)c2c(c1)C(=O)C1=C(C[C@@H](O)[C@@](C)(O)C1)C2=O [ALTERSOLANOL B] | > 10 µM | 7.8 µM (≈ 2.37 µg/mL) | > 10 µM | > 10 µM | 7.8 µM (≈ 2.37 µg/mL) | 7.8 µM (≈ 2.37 µg/mL) | 7.8 µM (≈ 2.37 µg/mL) |  |  |  |  | > 10 µM | > 10 µM |  |  | 
8 | COc1cc(O)c2c(c1)C(=O)C1=C(C[C@@H](O)[C@@](C)(O)[C@@H]1O)C2=O [ALTERSOLANOL C] | > 10 µM | > 10 µM | > 10 µM | > 10 µM | > 10 µM | > 10 µM | 8.8 µM (≈ 2.82 µg/mL) |  |  |  |  |  |  |  |  | 
9 | COc1cc(O)c2c(c1)[C@H](O)[C@@H]1[C@H](C[C@@H](O)[C@@](C)(O)[C@@H]1O)C2=O [ALTERSOLANOL L] | > 10 µM | > 10 µM | > 10 µM | > 10 µM | > 10 µM | > 10 µM | > 10 µM |  |  |  |  | > 10 µM | > 10 µM |  |  | 
10 | COc1cc(O)c2c(c1)[C@H](O)[C@@H]1[C@@H](C2=O)[C@H](O)[C@@H](O)[C@@](C)(O)[C@@H]1O [AMPELANOL] | > 10 µM | > 10 µM | > 10 µM | > 10 µM | > 10 µM | > 10 µM | > 10 µM |  |  |  |  |  |  |  |  | 
11 | COc1cc(O)c2c(c1)[C@H](O)[C@H]1C[C@](C)(O)[C@H](O)C[C@@H]1C2=O [TETRAHYDROALTERSOLANOL B] | > 10 µM | 7.3 µM (≈ 2.25 µg/mL) | > 10 µM | > 10 µM | > 10 µM | > 10 µM | > 10 µM |  |  |  |  |  |  |  |  | 

Now from value to compound, other results behind:

Row | MIC [3, 10] | MIC [4, 11] | MIC [5, 12] | MIC [6, 13] | MIC [7, 14] | MIC [8, 15] | MIC [9, 16] | MIC [3] | MIC [5] | MIC [8] | MIC [9] | SMILES | IC50 [1] | IC50 [2] | MIC [4] | MIC [6] | MIC [7]
12 | > 10 µM | > 10 µM | > 10 µM | > 10 µM | > 10 µM | > 10 µM | > 10 µM |  |  |  |  | COc1cc(O)c2c(c1)[C@H](O)[C@@H]1C(=C[C@@H](O)[C@@](C)(O)[C@@H]1O)C2=O | > 10 µM | > 10 µM |  |  | 
13 | > 10 µM | 9.8 µM (≈ 3.45 µg/mL) | > 10 µM | > 10 µM | > 10 µM | > 10 µM | > 10 µM |  |  |  |  | COc1cc(O)c2c(c1)C(=O)[C@@]13O[C@]1(C2=O)[C@H](O)[C@@H](O)[C@@](C)(O)[C@@H]3O | > 10 µM | > 10 µM |  |  | 
14 | 7.8 µM (≈ 2.7 µg/mL) | 3.9 µM (≈ 1.35 µg/mL) | 3.9 µM (≈ 1.35 µg/mL) | > 10 µM | 3.9 µM (≈ 1.35 µg/mL) | > 10 µM | 3.9 µM (≈ 1.35 µg/mL) |  |  |  |  | COc1cc(O)c2c(c1)C(=O)C1=C(C[C@@H](OC(C)=O)[C@@](C)(O)C1)C2=O | > 10 µM | > 10 µM |  |  | 
15 | > 10 µM | > 10 µM | > 10 µM | 8.3 µM (≈ 5.03 µg/mL) | > 10 µM | > 10 µM | > 10 µM |  |  |  |  | COc1cc2c(c(O)c1-c1c(OC)cc(O)c3c1C(=O)C1=C(C[C@@H](O)[C@@](C)(O)C1)C3=O)C(=O)C1=C(C[C@](C)(O)[C@H](O)C1)C2=O | > 10 µM | > 10 µM |  |  | 
16 | > 10 µM | > 10 µM | > 10 µM | 8.1 µM (≈ 4.59 µg/mL) | > 10 µM | > 10 µM | > 10 µM |  |  |  |  | COc1cc(O)c2c(c1)C(=O)c1cc(C)c(O)c(-c3c(O)c(C)cc4c3C(=O)c3c(O)cc(OC)cc3C4=O)c1C2=O | > 10 µM | > 10 µM |  |  | 
17 | > 10 µM | > 10 µM | > 10 µM | > 10 µM | > 10 µM | > 10 µM | > 10 µM |  |  |  |  | COc1cc(O)c2c(c1)[C@H](O)[C@@H]1[C@H](C[C@@H](OC(C)=O)[C@@](C)(O)[C@@H]1O)C2=O | > 10 µM | > 10 µM |  |  | 
18 | > 10 µM | > 10 µM | > 10 µM | > 10 µM | > 10 µM | > 10 µM | > 10 µM |  |  |  |  | COc1cc(O)c2c(c1)C(=O)c1cc(C)c(OS(=O)(=O)O)cc1C2=O | > 10 µM | > 10 µM |  |  | 
19 | > 10 µM | > 10 µM | > 10 µM | > 10 µM | > 10 µM | > 10 µM | > 10 µM |  |  |  |  | COc1cc2c(c(O)c1-c1c(OC)cc(O)c3c1C(=O)C1=C(C[C@@H](O)[C@@](C)(O)[C@@H]1O)C3=O)C(=O)C1=C(C[C@](C)(O)[C@H](O)C1)C2=O |  |  |  |  | 
20 | > 10 µM | > 10 µM | > 10 µM | > 10 µM | > 10 µM | > 10 µM | > 10 µM |  |  |  |  | COc1cc(O)c2c(c1)C(=O)c1cc(C)c(O)c(-c3c(OC)cc(O)c4c3C(=O)C3=C(C[C@@H](O)[C@@](C)(O)[C@@H]3O)C4=O)c1C2=O | > 10 µM | > 10 µM |  |  | 
21 | > 10 µM | > 10 µM | > 10 µM | > 10 µM | > 10 µM | > 10 µM | > 10 µM |  |  |  |  | COc1cc(O)c2c(c1-c1c(OC)cc(O)c3c1C(=O)C1=C(C[C@@H](O)[C@@](C)(O)[C@@H]1O)C3=O)C(=O)C1=C(C[C@@H](O)[C@@](C)(O)[C@@H]1O)C2=O |  |  |  |  | 
22 | > 10 µM | > 10 µM | > 10 µM | 7.9 µM (≈ 4.89 µg/mL) | > 10 µM | > 10 µM | > 10 µM |  |  |  |  | COc1cc(O)c2c(c1-c1c(OC)cc(O)c3c1C(=O)c1cc(C)c(O)cc1C3=O)C(=O)C1=C(C2=O)[C@H](O)[C@@H](O)[C@@](C)(O)[C@@H]1O (single isomer, unassigned; atropisomer 1) [ALTERPORRIOL A/B] |  |  |  |  | 
23 | > 10 µM | > 10 µM | 8.9 µM (≈ 5.51 µg/mL) | > 10 µM | > 10 µM | > 10 µM | > 10 µM |  |  |  |  | COc1cc(O)c2c(c1)C(=O)c1cc(C)c(O)c(-c3c(OC)cc4c(c3O)C(=O)C3=C(C4=O)[C@@H](O)[C@](C)(O)[C@H](O)[C@H]3O)c1C2=O (single isomer, unassigned; atropisomer 1) [ALTERPORRIOL C] | > 10 µM | > 10 µM |  |  | 
24 | 0.3 µM (≈ 0.0994 µg/mL) | 0.3 µM (≈ 0.0994 µg/mL) | 0.6 µM (≈ 0.199 µg/mL) | 0.6 µM (≈ 0.199 µg/mL) | 0.16 µM (≈ 0.053 µg/mL) | 0.3 µM (≈ 0.0994 µg/mL) | 0.6 µM (≈ 0.199 µg/mL) |  |  |  |  | O=C(O)c1cn(C2CC2)c2cc(N3CCNCC3)c(F)cc2c1=O [CIPROFLOXACIN] |  |  |  |  | 
25 | 4.6 µM (≈ 1.31 µg/mL) | 4.6 µM (≈ 1.31 µg/mL) | > 10 µM | > 10 µM | 9.2 µM (≈ 2.62 µg/mL) | > 10 µM | > 10 µM |  |  |  |  | COc1cc(O)c2c(c1)C(=O)c1cc(C)c(O)cc1C2=O [MACROSPORIN] | > 10 µM | > 10 µM |  |  | 
